Screens (PubChem BioAssay)
Cneo AK release – Cryptococcus neoformans cell lysis inducers, primary screen, AK release luminescence, single concentration | C. neoformans lysis, adenylate kinase release luminescence, 4 h; normalised: neutral wells 0, clomiphene wells 100 | lysis activity, % at 15 µM | 0.2% of 360,000 active;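 active = mean lysis activity across replicates of at least 80%, whatever share of replicates individually reach that level; inactive = mean lysis activity below 80%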
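Material: C. neoformans cells; Schedule: 4 h static compound exposure, 37 °C, read 1 h post-reagent; Measured by: adenylate kinase release luminescence; Read-out: signal increase indicating cell lysis; Controls: Clomiphene as positive lysis control.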
PGC1a acetyl inh – inhibitors of PGC1a acetylation signal, primary screen, cell-based, U2OS, AlphaScreen, inhibitor mode. AlphaScreen anti-acetyl-lysine; with virally co-expressed GCN5 acetyltransferase. inhibition, % at 15.6 µM. 0.17% of 350,000 active;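 active = every replicate shows inhibition of at least 40%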;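 also: 0% = neutral control wells and 100% = positive control wells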
FGF22 binding – binders of human FGF22 protein, primary screen, FGF22 synaptogenesis inhibitor project, biophysical, thermal shift, single point; Fibroblast growth factor 22 (Homo sapiens), Q9HCT0; recombinant FGF22 thermal shift, SYPRO orange fluorescence; percent of sucrose octasulfate shift, DMSO zero; activity (Tm shift, normalised), % at 9.99 µM; 1.5% of 340,000 active;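 active = mean Tm shift, scaled 0 neutral to 100 positive control, at about 1.3% or above, every replicate too, limit read from the data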
Target sequence (Q9HCT0 whole entry, looked up): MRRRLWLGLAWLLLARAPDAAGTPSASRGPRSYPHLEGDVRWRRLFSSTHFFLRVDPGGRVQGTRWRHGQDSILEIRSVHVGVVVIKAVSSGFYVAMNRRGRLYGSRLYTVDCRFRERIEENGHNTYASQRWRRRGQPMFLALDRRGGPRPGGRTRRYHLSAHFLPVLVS
Ecoli rRNA inh – reduced GFP signal of wild-type E. coli, primary screen, bacterial rRNA inhibitor project, GFP/RFP fluorescence, OD600, single point; E. coli WT GFP vs humanized-ribosome RFP mutants, 24 h; stronger effect = lower value; DMSO median 0, no signal -100; GFP signal change (wild-type ribosome), % (concentration not given with the values); 1.6% of 350,000 active; AID 720706, 2013;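 active = significant combined selectivity score with lowered wild-type GFP, culture density cut under 30%, mutant RFP and density less affected; inactive = any of these conditions unmet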
ERAP1 HTS inh – human ERAP1 aminopeptidase inhibitors, primary screen, biochemical, single point, plate reader; recombinant ERAP1, Leu-AMC fluorescence, 60 min; inhibition, % at 10.7 µM; 0.15% of 340,000 active;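 active = mean replicate inhibition of at least 30%, or all replicates individually reaching that 30% level; inactive = mean below 30% and not every replicate reaching it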;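 also: 0% = neutral control wells and 100% = L-leucinethiol positive control wells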
HIV Env fusion – inhibitors of HIV-1 Env-driven cell-cell fusion, primary screen, HeLa-JRFL effector, CEM21 target cells, luciferase | inhibition, % at 12.3 µM | 1.1% of 360,000 active;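 active = mean replicate inhibition score of at least 50 and every replicate individually at or above 50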;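 also: 0% = plate neutral controls and 100% = maraviroc near 300 nM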
The depositor's hits bear a star; ? = inconclusive; / = no result shown; [ ] = remark or other dose. Shown are actives, neighbours in structure and some others; about 3.5% of the full set was active somewhere.

SMILES | Cneo AK release | PGC1a acetyl inh | FGF22 binding | Ecoli rRNA inh | ERAP1 HTS inh | HIV Env fusion
O=[N+]([O-])c1ccccc1C(=Nc1ccccc1)c1c(O)cc(O)cc1O | 1 | 10 | -1 | -21* | -3 | -8
O=S(=O)(NCc1ccco1)c1ccc(Cl)s1 | -1 | 7 | 0 | 3 | 3 | -5
CN(C(=O)C1CCCN(c2ncnc3c2nc2n3CCCCC2)C1)c1cccc(Cl)c1 (stereo unspecified) | 0 | -6 | 0 | -36* | 2 | 8
O=C(Nc1ccc(CN2CCOCC2)cc1)c1ccc(Br)o1 | 0 | -5 | 0 | 3 | -1 | -20
Cc1nn(-c2ccccc2)c(Cl)c1/C=N/NC(=O)CNC(=O)c1ccccc1Cl | / | 3 | 44* | 7 | -3 | -3
COc1ccccc1NC(=O)/C(C#N)=C/c1c(C)nn(-c2ccc(F)cc2)c1Cl | / | / | 43* | 19 | -5 | 16
COc1ccc(-n2c(SCC(=O)O)nc3sc4c(c3c2=O)CCC4)cc1 | 0 | -9 | 0 | -22 | -3 | 8
Cc1nc(N2CCN(c3ccccc3)CC2)nc2c1C(=O)CC(C)C2 (stereo unspecified) | -3 | -24 | / | -33* | 2 | -5
CN(c1ncnc(N)c1[N+](=O)[O-])C1CCCCC1 | 2 | / | 0 | 3 | 0 | 44
O=C1NCCN(Cc2c(F)cccc2Cl)C1CC(=O)N1CCCO1 (stereo unspecified) | 1 | / | 0 | 9 | -4 | -1
CCCc1cc(C(=O)N2CCCC(C(=O)c3cccc4ccccc34)C2)n(C)n1 (stereo unspecified) | / | -43 | 0 | -9 | 2 | 41
CC(=O)N1CCN(C(=O)c2cc(S(=O)(=O)Nc3ccc(S(C)(=O)=O)cc3)ccc2Cl)CC1 | / | / | 44* | 17 | 0 | -1
COc1ccc(C(=O)N/N=C\c2ccc(OC)c(COc3ccccc3Br)c2)c(OC)c1 | -1 | / | 0 | 0 | 2 | -5
O=C(Nc1ccccc1F)C(=Cc1sc(N2CCOCC2)nc1-c1ccccc1)C(=O)Nc1ccccc1F | / | 5 | 44* | 14 | 0 | 25
COc1ccc(/C=N/NC(=O)CCSc2nc3ccccc3s2)cc1 | / | / | 0 | -26* | 0 | 19
Cc1cccc(Cc2nnc(CCC(=O)N(C)Cc3ccncc3C)o2)c1 | / | 5 | 0 | 1 | 0 | 10
CCN(CC)Cc1c(O)ccc2c([N+](=O)[O-])c(C)n(-c3ccc(OC)cc3)c12 | 1 | 46* | / | / | / | /
CC(C)c1ccc(NC(=O)c2ccc3c(c2)CCN3S(C)(=O)=O)cc1 | -1 | 82* | 0 | 4 | 1 | -8
Cc1cccc(NC(=S)NC(=O)/C=C/c2ccco2)c1 | 26 | 5 | 1.4* | -8 | -1 | -50
O=C(NCCN1CCN(Cc2ccccc2)CC1)Nc1cc(Cl)cc(Cl)c1 | -4 | / | 0 | -49* | -2 | 8
CO[C@H]1CN(C)C(=O)c2ccc(NC(=O)c3cnccn3)cc2OC[C@H](C)N(C(C)=O)C[C@@H]1C | / | 5 | 0 | 3 | 2 | /
COc1ccc(N2CCN(C(=O)c3cc4c(-c5ccc(Cl)cc5)nn(C)c4s3)CC2)cc1 | 1 | -9 | 0 | 2 | / | 8
C[C@H]1CN([C@@H](C)CO)C(=O)c2cc(NC(=O)C3CC3)ccc2O[C@H]1CN(C)Cc1ccc2c(c1)OCO2 | -2 | -4 | 0 | 1 | 4 | 17[16.7 µM]
CN(C)c1ccc(/C=C/c2ccc3c4ccccc4ccc3[n+]2-c2ccccc2)cc1 | -10 | 44* | 0 | -69 | -1 | -47
Cc1c(NS(=O)(=O)c2ccc3c(c2)OCCO3)cccc1-c1nc2cccnc2s1 | 1 | 4 | 0 | 5 | 1 | 44*
SMILES | Cneo AK release | PGC1a acetyl inh | FGF22 binding | Ecoli rRNA inh | ERAP1 HTS inh | HIV Env fusion
CC1=CC(C)C2(COC(c3ccc[n+](C)c3)OC2)C(C)C1 (stereo unspecified) | / | -13 | 0 | 7 | 106* | -1
C[C@@H]1CCCCO[C@@H](CN(C)S(=O)(=O)c2cn(C)cn2)[C@@H](C)CN([C@H](C)CO)C(=O)c2cc(NC(=O)Nc3ccc4c(c3)OCO4)ccc2O1 | 3 | -5 | 0 | 5 | -1 | -4[16.7 µM]
CS(=O)(=O)c1ccc2nc(N)sc2c1 | -2 | -11 | / | / | / | ?
CCC(=O)N[C@H]1C=C[C@H](CC(=O)NCC2CCCCC2)O[C@@H]1CO | 89* | 3 | -1 | 3 | 2 | 12[16.7 µM]
Cc1cc(NS(=O)(=O)c2ccc(NC(=O)c3oc4ccccc4c3C)cc2)no1 | 3 | -17 | / | / | / | 57*
C=CCc1cccc(/C=N/NC(=O)CCC(=O)Nc2ccc(F)cc2)c1O | / | / | / | / | / | 2
Cc1ccc(C(C)C)c(OCC(=O)NN=C2CCCC2)c1 | / | / | 0 | -6 | -4 | 0
Cc1noc(C)c1NC(=O)N(C)C[C@@H]1Oc2ccc(NC(=O)NC(C)C)cc2CC(=O)N([C@H](C)CO)C[C@H]1C | 102* | -1 | 0 | 2 | -6 | -11[16.7 µM]
CCCN1CCN(C(=O)c2cc(COc3ccc(F)c(F)c3)on2)CC1 | -2 | -7 | 0 | 0 | -6 | -5
COc1cc(-c2nc3cnccn3c2Nc2ccc(C)cc2)ccc1O | -2 | -9 | 0 | -41* | -1 | /
CCn1c(-c2cccs2)nc2ccccc21 | 7 | 10 | / | / | / | /
COc1ccc(C(=O)Oc2cc3c4c(c2)C(C)=CC(C)(C)N4C(=O)C3=O)cc1OC | / | / | / | / | / | 10
Cc1ccc2cccc(Oc3ncnc4sc(C)c(C)c34)c2n1 | / | 2 | 43* | -36 | 0 | -10
Cc1c(C(=O)N2CCCCC2)oc2ccccc12 | 7 | 0 | 43* | -6 | 4 | -13
O=C1NC[C@@H](CCCCN2C[C@H](Cc3ccc(O)cc3)N(CCc3ccccc3)C(=O)C2=O)N(CC2CCCCC2)C1=O | / | / | 0 | -15 | -3 | -53
COc1ccccc1OCC(=O)N/N=C1/C=C(C)CC1 | / | / | 43* | 16 | 5 | -18
COCCNC(=O)C1(C)CCCN(C(=O)c2ccc3c(c2)CCO3)C1 (stereo unspecified) | -2 | 5 | 0 | 4 | -2 | 59*
CCCCc1ccc(Nc2nc(CCC)cc(=O)[nH]2)cc1 | 0 | -6 | / | / | / | /
Cc1ccc(S(=O)(=O)N(C)C[C@@H]2Oc3cc(Br)ccc3S(=O)(=O)N([C@@H](C)CO)C[C@@H]2C)cc1 | 2 | 1 | 0 | -10 | 1 | 16[16.7 µM]
CCN1/C(=C2\C(=O)N(C)C(=S)N2c2ccccc2)C=Cc2ccccc21 | 3 | 1 | 0 | 4 | / | 10
Cc1nc(-c2ccccn2)sc1C(=O)Nc1ccc(F)cc1 | -1 | -47 | / | / | / | -10
Cc1ccc(S(=O)(=O)N(C)C[C@@H]2Oc3ccc(NC(=O)C4CCCCC4)cc3CC(=O)N([C@H](C)CO)C[C@@H]2C)cc1 | 2 | 1 | 0 | -3 | 1 | 95*[16.7 µM]
Cc1cccc(C)c1NC(=O)c1c(C)nn(-c2ccccc2)c1Cl | 0 | 3 | / | / | / | 0
Cc1[nH]nc(C(=O)NN=Cc2ccccc2Cl)c1N=NN(C)C | / | 4 | 0 | -21* | 1 | /
